# Measurements from ChEMBL document CHEMBL5303300, “EUbOPEN Chemogenomics Library - Multiplex” (2023).
# “And” between values parts separate entries of the source, which are not always exact repeats. Equal entries are not always repeated.
# System: Fibroblast
# Assay: Multiplex assay against human fibroblast
# Assay type: toxicity, cell-based
# Conditions: number of replicates 2
# Outline: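 Phenotypes for tubulin, mitochondrial mass and membrane permeability are expressed as per cents of healthy-nucleus cells. Cells were stained live at seeding with Hoechst33342, BioTracker Green Microtubule Cytoskeleton Dye, MitoTracker Red and Annexin V Alexa Fluor 680, then imaged after compound addition on a CQ1 microscope at 37°C and 5% CO2. Machine-learning gating in CellPathfinder separated Hoechst high-intensity objects from normal cells, divided normal cells by nuclear state (healthy, pyknosed, fragmented) and divided pyknosed cells into mitotic or apoptotic.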
# [1] = 12 h, 1 µM, compound concentration 1 uM
# [2] = 12 h, 10 µM, compound concentration 10 uM
# [3] = 24 h, 1 µM, compound concentration 1 uM
# [4] = 24 h, 10 µM, compound concentration 10 uM
# [5] = 48 h, 1 µM, compound concentration 1 uM
# [6] = 48 h, 10 µM, compound concentration 10 uM
compound,measurement,setting,value
CS(=O)(=O)c1ccc(C(=O)Nc2cccc(COc3cc(F)c(Br)cc3CN3CC[C@H](O)C3)c2)c(Cl)c1.O=CO,Population Apoptotic (%),[1],46% and 35%
same,Population Healthy Nuclei (%),[1],48% and 72%
same,Population Mitotic Cells (%),[1],53% and 64%
same,Population Pyknosed Nuclei (%),[1],41% and 16%
same,Total Cell Count,[1],114 and 171
same,Population Apoptotic (%),[2],51% and 40%
same,Population Healthy Nuclei (%),[2],48% and 51%
same,Population Mitotic Cells (%),[2],48% and 59%
same,Population Pyknosed Nuclei (%),[2],33% and 23%
same,Total Cell Count,[2],211 and 262
same,Population Apoptotic (%),[3],55% and 57%
same,Population Healthy Nuclei (%),[3],50%
same,Population Mitotic Cells (%),[3],42%
same,Population Pyknosed Nuclei (%),[3],39% and 18%
same,Total Cell Count,[3],120 and 190
same,Population Apoptotic (%),[4],77% and 74%
same,Population Healthy Nuclei (%),[4],53% and 58%
same,Population Mitotic Cells (%),[4],22%
same,Population Pyknosed Nuclei (%),[4],26% and 19%
same,Total Cell Count,[4],217 and 251
same,Population Apoptotic (%),[5],75% and 82%
same,Population Healthy Nuclei (%),[5],62%
same,Population Mitotic Cells (%),[5],24%
same,Population Pyknosed Nuclei (%),[5],23% and 11%
same,Total Cell Count,[5],123 and 198
same,Population Apoptotic (%),[6],92% and 82%
same,Population Healthy Nuclei (%),[6],62% and 60%
same,Population Mitotic Cells (%),[6],7%
same,Population Pyknosed Nuclei (%),[6],15% and 14%
same,Total Cell Count,[6],245 and 274
CS(=O)(=O)c1ccc(C(=O)Nc2cc(F)cc(COc3cc(F)c(Br)cc3CN3CC[C@H](O)C3)c2)c(Cl)c1.O=CO,Population Apoptotic (%),[1],46% and 47%
same,Population Fragmented Nuclei (%),[1],17%
same,Population Healthy Nuclei (%),[1],64% and 60%
same,Population Hoechst High Intensity Objects (%),[1],0%
same,Population Normal (%),[1],99%
same,Population Pyknosed Nuclei (%),[1],18% and 26%
same,Total Cell Count,[1],269 and 200
same,Population Apoptotic (%),[2],67% and 54%
same,Population Fragmented Nuclei (%),[2],20% and 17%
same,Population Hoechst High Intensity Objects (%),[2],0%
same,Population Normal (%),[2],100%
same,Population Pyknosed Nuclei (%),[2],49% and 35%
same,Total Cell Count,[2],234
same,Population Apoptotic (%),[3],56% and 57%
same,Population Fragmented Nuclei (%),[3],20% and 17%
same,Population Healthy Nuclei (%),[3],65% and 63%
same,Population Hoechst High Intensity Objects (%),[3],0%
same,Population Normal (%),[3],100%
same,Population Pyknosed Nuclei (%),[3],19%
same,Total Cell Count,[3],284 and 204
same,Population Apoptotic (%),[4],88% and 75%
same,Population Fragmented Nuclei (%),[4],11%
same,Population Healthy Nuclei (%),[4],42% and 51%
same,Population Hoechst High Intensity Objects (%),[4],0%
same,Population Normal (%),[4],99% and 100%
same,Population Pyknosed Nuclei (%),[4],44% and 36%
same,Total Cell Count,[4],134 and 230
same,Population Apoptotic (%),[5],74% and 71%
same,Population Fragmented Nuclei (%),[5],25%
same,Population Healthy Nuclei (%),[5],66% and 65%
same,Population Hoechst High Intensity Objects (%),[5],0%
same,Population Normal (%),[5],100%
same,Population Pyknosed Nuclei (%),[5],8%
same,Total Cell Count,[5],319 and 223
same,Population Apoptotic (%),[6],93% and 90%
same,Population Fragmented Nuclei (%),[6],18% and 10%
same,Population Healthy Nuclei (%),[6],22% and 39%
same,Population Hoechst High Intensity Objects (%),[6],0%
same,Population Normal (%),[6],100% and 98%
same,Population Pyknosed Nuclei (%),[6],58% and 50%
same,Total Cell Count,[6],102 and 177
CS(=O)(=O)c1ccc(C(=O)Nc2ccc(F)c(COc3ccc(Br)cc3CNCCO)c2)c(Cl)c1.O=CO,Population Apoptotic (%),[1],41% and 39%
same,Population Healthy Nuclei (%),[1],69% and 66%
same,Population Mitotic Cells (%),[1],58% and 60%
same,Total Cell Count,[1],178 and 232
same,Population Apoptotic (%),[2],50% and 51%
same,Population Healthy Nuclei (%),[2],49%
same,Population Mitotic Cells (%),[2],50% and 48%
same,Population Pyknosed Nuclei (%),[2],35% and 30%
same,Total Cell Count,[2],220 and 252
same,Population Apoptotic (%),[3],63% and 46%
same,Population Healthy Nuclei (%),[3],68% and 56%
same,Population Mitotic Cells (%),[3],36% and 53%
same,Total Cell Count,[3],202 and 243
same,Population Apoptotic (%),[4],68% and 73%
same,Population Healthy Nuclei (%),[4],54% and 56%
same,Population Mitotic Cells (%),[4],31% and 26%
same,Population Pyknosed Nuclei (%),[4],27% and 22%
same,Total Cell Count,[4],219 and 283
same,Population Apoptotic (%),[5],54% and 68%
same,Population Healthy Nuclei (%),[5],71% and 72%
same,Population Mitotic Cells (%),[5],45% and 31%
same,Total Cell Count,[5],202 and 207
same,Population Apoptotic (%),[6],88% and 77%
same,Population Healthy Nuclei (%),[6],63% and 61%
same,Population Mitotic Cells (%),[6],11% and 22%
same,Population Pyknosed Nuclei (%),[6],22%
same,Total Cell Count,[6],200 and 244
